ChEMBL document CHEMBL1287763, “Antiangiogenic properties of substituted (Z)-(±)-2-(N-benzylindol-3-ylmethylene)quinuclidin-3-ol/one analogs and their derivatives” (Bioorg Med Chem Lett, 2010)
The source made the active and inactive calls. The rule behind the calls is not given here.

Legend:
HUVEC [1] = assay: Inhibition of ECTO-NOX in HUVEC assessed as reduction of WST-1 at 10 uM […]; format: cell-based; conditions: Homo sapiens
Outline: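 HUVECs were grown for 24 h after seeding, then treated for 20 h in duplicate with analog (0.5, 1, 5, 10 µM) or DMSO solvent. WST-1 reduction was then measured following the kit protocol, read as optical density at 450 nm.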

HUVEC [2] = assay: Cytotoxicity against HUVEC assessed as cell viability at 10 uM after 6 hrs by crystal violet staining; format: cell-based; conditions: human
HUVEC [3] = assay: Antiangiogenic activity against HUVEC assessed as inhibition of cell migration at 10 uM after 20 hrs by scratch assay; format: functional, cell-based; conditions: Homo sapiens
Outline: (§1)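 Confluent HUVEC monolayers were scratched with a pipette tip and washed twice with PBS. Compound was added in HUVEC medium, and cells were incubated at 37°C for 20 h. Images were taken at 0 h (right after compound addition) and at 20 h. Migration was compared with cells not given compound.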

HUVEC [4] = assay: Antiangiogenic activity against HUVEC assessed as inhibition of cell migration at 25 uM after 20 hrs by scratch assay; format: functional, cell-based; conditions: Homo sapiens; outline: as §1
HUVEC [5] = assay: Antiangiogenic activity against HUVEC assessed as inhibition of p70S6K1 phosphorylation at T389; format: functional, cell-based; conditions: Homo sapiens

SMILES	ECTO-NOX inhibition (active/not active) (HUVEC [1])	Activity (HUVEC [2])	Activity (HUVEC [3])	Activity (HUVEC [4])	inhibition (HUVEC [5])
OC1/C(=C/c2cn(Cc3ccccc3)c3ccc(Br)cc23)N2CCC1CC2 (centres undefined)	inactive	Non-toxic	Active	Active	
O=C(Nc1ccccc1)OC1/C(=C/c2cn(S(=O)(=O)c3ccccc3)c3ccccc23)N2CCC1CC2 (centres undefined)			Active	Active	
OC1/C(=C/c2cn(Cc3cccc(F)c3)c3ccc(Br)cc23)N2CCC1CC2 (centres undefined)		Non-toxic	Active	Active	
O=S(=O)(c1ccccc1)n1cc(/C=C2/C(=N/O)C3CCN2CC3)c2ccccc21	Active	Non-toxic	Active	Active	Active
O=[N+]([O-])c1ccc2c(c1)c(/C=C1/C(O)C3CCN1CC3)cn2Cc1ccccc1 (centres undefined)		Non-toxic	Active	Active	
OC1/C(=C/c2cn(Cc3cccc(F)c3)c3ccccc23)N2CCC1CC2 (centres undefined)	inactive	Non-toxic	Active	Active	
NC(=O)N/N=C1/C(=C/c2cn(S(=O)(=O)c3ccccc3)c3ccccc23)N2CCC1CC2	inactive		Active	Active	
Cc1ccc(S(=O)(=O)n2cc(/C=C3/C(O)C4CCN3CC4)c3ccccc32)cc1 (centres undefined)	inactive				
Cc1cccc(Cn2cc(/C=C3/C(O)C4CCN3CC4)c3cc(C)ccc32)c1 (centres undefined)	inactive	Non-toxic	Active	Active	
